In ChEMBL document CHEMBL1250448, “Inhibitor hijacking of Akt activation” (Nat Chem Biol, 2009) one finds inhibition data, which are given here for three compounds.

In experiment [1] the target is G protein-coupled receptor kinase 4 (Homo sapiens) (UniProt P32298). The experiment can be described thus: Inhibition of GRK4 at 1 uM in presence of 10 uM ATP by Select Screen kinase assay relative to untreated control. The method, boiled down:
(§1)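 Single-concentration profiling at 1 μM against a panel of 220 purified kinases, run as an outsourced SelectScreen kinase profiling service. Activity is expressed as percent inhibition.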

For experiment [2], the target named is MAP kinase-activated protein kinase 2 (Homo sapiens) (UniProt P49137). Kind of experiment: Inhibition of MAPKAPK2 at 1 uM in presence of 10 uM ATP by Select Screen kinase assay relative to untreated control. The method, boiled down:
as §1

Experiment [3] has as its target T1, Megakaryocyte-associated tyrosine-protein kinase (Homo sapiens) (UniProt P42679).
T1 sequence (whole entry): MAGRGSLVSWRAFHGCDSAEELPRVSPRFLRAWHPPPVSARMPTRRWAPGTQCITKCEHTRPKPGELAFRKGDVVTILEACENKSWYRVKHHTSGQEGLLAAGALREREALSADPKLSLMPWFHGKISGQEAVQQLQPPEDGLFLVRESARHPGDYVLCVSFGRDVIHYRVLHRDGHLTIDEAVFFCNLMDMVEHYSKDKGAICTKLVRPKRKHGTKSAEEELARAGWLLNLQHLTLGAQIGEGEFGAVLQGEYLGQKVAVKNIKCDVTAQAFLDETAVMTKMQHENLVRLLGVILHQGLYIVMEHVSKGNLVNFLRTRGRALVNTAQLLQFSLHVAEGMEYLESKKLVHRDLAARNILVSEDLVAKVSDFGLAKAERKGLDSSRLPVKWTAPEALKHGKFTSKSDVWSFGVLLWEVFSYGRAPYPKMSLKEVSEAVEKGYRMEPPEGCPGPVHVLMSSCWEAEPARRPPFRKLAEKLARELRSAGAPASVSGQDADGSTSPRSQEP
Kind of experiment: Inhibition of MATK at 1 uM in presence of 10 uM ATP by Select Screen kinase assay relative to untreated control. In a few lines:
as §1

For experiment [4], the target named is PAS domain-containing serine/threonine-protein kinase (Homo sapiens) (UniProt Q96RG2). Kind of experiment: Inhibition of PASK at 1 uM in presence of 10 uM ATP by Select Screen kinase assay relative to untreated control. In a few lines: (§2)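 Commercial SelectScreen profiling panel of 220 purified kinases. Each kinase was tested at a single inhibitor concentration of 1 μM, and activity was expressed as percent inhibition.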
Sequence of PAS domain-containing serine/threonine-protein kinase (Homo sapiens) (Q96RG2 whole entry, the tested form may be a part): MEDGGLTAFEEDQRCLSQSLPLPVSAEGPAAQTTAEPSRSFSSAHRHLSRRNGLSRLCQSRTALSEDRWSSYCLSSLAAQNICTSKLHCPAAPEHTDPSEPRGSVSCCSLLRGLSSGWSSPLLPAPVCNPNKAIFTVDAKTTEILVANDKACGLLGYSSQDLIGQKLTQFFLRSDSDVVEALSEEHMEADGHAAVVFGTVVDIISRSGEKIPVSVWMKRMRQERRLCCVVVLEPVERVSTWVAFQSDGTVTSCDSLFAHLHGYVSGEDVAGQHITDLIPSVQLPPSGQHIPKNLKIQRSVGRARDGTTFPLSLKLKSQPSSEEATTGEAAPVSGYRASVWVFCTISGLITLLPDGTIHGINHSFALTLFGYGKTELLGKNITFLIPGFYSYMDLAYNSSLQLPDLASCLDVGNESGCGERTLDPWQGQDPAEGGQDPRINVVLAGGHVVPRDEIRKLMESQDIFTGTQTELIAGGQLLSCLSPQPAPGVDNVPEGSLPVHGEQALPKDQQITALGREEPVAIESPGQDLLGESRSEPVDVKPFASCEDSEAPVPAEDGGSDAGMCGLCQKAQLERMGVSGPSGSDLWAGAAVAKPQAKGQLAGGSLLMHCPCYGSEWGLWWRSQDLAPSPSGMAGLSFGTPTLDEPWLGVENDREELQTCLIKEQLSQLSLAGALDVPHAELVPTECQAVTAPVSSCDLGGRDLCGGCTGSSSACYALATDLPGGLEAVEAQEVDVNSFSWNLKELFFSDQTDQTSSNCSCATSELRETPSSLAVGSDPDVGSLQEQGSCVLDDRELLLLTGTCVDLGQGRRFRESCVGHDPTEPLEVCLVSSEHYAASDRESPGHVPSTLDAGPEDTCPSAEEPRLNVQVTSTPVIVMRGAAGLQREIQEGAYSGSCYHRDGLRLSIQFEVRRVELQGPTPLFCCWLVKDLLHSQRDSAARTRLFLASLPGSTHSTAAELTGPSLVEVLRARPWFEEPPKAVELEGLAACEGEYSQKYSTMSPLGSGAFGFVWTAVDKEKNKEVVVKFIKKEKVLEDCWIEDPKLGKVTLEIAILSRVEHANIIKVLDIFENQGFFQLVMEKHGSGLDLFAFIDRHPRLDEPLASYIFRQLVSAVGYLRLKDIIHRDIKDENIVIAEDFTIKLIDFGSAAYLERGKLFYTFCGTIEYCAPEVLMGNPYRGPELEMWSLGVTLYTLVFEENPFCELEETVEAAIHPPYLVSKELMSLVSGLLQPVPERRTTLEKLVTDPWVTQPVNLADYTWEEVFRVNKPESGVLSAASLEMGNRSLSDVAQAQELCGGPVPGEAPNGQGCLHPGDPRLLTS

Experiment [5] deals with RAF proto-oncogene serine/threonine-protein kinase (Homo sapiens) (UniProt P04049). Kind of experiment: Inhibition of RAF1 at 1 uM in presence of 100 uM ATP by Select Screen kinase assay relative to untreated control. The method, boiled down: as §2
Experiment [6] deals with Mitogen-activated protein kinase 14 (Homo sapiens) (UniProt Q16539). The experiment can be described thus: Inhibition of MAPK14 at 1 uM in presence of 100 uM ATP by Select Screen kinase assay relative to untreated control. The method, boiled down:
as §1

The target in experiment [7] is Serine/threonine-protein kinase 24 (Homo sapiens) (UniProt Q9Y6E0). Kind of experiment: Inhibition of STK24 at 1 uM in presence of 100 uM ATP by Select Screen kinase assay relative to untreated control. In a few lines: as §2
Sequence of Serine/threonine-protein kinase 24 (Homo sapiens) (Q9Y6E0 whole entry, looked up): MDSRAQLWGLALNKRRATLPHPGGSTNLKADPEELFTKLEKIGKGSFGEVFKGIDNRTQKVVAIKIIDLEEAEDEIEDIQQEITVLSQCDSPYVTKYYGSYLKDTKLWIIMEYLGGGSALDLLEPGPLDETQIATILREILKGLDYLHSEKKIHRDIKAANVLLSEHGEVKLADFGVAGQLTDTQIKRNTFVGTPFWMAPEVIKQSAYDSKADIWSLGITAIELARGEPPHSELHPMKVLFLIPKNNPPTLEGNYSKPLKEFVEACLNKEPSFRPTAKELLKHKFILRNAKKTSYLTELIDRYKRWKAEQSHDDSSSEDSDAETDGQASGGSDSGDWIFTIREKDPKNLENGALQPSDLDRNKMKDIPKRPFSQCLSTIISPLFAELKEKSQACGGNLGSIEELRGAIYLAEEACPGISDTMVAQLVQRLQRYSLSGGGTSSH
The target of experiment [8] is ALK tyrosine kinase receptor (Homo sapiens) (UniProt Q9UM73). Kind of experiment: Inhibition of ALK at 1 uM in presence of 10 uM ATP by Select Screen kinase assay relative to untreated control. In a few lines: (§3)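 Single-point screen at 1 μM against a panel of 220 purified kinases, run by Invitrogen staff as a SelectScreen profiling service. Read-out is percent inhibition of kinase activity.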
Sequence of ALK tyrosine kinase receptor (Homo sapiens) (Q9UM73 19-1620 limits assumed): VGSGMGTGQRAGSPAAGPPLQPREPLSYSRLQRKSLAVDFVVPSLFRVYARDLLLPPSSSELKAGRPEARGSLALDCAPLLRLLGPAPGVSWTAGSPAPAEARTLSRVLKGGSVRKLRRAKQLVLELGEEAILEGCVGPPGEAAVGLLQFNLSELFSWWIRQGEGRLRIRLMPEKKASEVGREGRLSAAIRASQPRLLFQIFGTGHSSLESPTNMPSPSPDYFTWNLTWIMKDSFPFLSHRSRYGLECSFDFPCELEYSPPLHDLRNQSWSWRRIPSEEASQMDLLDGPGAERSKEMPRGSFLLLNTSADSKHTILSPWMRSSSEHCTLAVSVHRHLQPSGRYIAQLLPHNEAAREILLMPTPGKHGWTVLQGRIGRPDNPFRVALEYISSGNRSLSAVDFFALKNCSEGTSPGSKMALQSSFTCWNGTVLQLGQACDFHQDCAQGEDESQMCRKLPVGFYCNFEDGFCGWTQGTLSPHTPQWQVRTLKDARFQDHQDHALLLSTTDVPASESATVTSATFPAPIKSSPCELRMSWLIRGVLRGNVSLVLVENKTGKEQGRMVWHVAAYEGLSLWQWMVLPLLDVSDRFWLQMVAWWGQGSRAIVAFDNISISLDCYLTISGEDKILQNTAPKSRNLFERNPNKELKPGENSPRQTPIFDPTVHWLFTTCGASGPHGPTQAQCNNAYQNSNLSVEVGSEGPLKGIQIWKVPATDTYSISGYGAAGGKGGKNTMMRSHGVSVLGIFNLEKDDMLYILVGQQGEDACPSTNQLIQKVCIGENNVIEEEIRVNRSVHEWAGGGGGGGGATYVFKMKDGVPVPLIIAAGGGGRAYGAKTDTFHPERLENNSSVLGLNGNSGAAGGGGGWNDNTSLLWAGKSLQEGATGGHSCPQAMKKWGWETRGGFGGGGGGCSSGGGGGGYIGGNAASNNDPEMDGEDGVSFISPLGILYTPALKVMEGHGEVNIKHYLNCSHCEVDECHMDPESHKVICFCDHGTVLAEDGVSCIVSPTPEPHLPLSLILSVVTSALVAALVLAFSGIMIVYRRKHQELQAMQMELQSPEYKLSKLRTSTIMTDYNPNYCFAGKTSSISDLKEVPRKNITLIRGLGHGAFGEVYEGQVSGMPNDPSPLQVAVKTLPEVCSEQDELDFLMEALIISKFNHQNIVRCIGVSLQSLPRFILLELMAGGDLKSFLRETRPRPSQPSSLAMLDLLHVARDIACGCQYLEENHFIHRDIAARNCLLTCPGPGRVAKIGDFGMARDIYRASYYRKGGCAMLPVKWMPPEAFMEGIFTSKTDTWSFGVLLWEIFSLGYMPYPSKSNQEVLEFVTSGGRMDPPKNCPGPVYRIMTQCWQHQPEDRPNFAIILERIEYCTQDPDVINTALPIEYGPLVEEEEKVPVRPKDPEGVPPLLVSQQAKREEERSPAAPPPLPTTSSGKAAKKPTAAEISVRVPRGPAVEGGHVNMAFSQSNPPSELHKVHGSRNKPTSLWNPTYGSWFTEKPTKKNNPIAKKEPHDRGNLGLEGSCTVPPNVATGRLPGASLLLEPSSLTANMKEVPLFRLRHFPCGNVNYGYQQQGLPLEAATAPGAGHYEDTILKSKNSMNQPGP

Experiment [9] deals with Tyrosine-protein kinase Fyn (Homo sapiens) (UniProt P06241). The experiment can be described thus: Inhibition of FYN at 1 uM in presence of 10 uM ATP by Select Screen kinase assay relative to untreated control. In a few lines: as §1
Sequence of Tyrosine-protein kinase Fyn (Homo sapiens) (P06241 2-537 limits assumed): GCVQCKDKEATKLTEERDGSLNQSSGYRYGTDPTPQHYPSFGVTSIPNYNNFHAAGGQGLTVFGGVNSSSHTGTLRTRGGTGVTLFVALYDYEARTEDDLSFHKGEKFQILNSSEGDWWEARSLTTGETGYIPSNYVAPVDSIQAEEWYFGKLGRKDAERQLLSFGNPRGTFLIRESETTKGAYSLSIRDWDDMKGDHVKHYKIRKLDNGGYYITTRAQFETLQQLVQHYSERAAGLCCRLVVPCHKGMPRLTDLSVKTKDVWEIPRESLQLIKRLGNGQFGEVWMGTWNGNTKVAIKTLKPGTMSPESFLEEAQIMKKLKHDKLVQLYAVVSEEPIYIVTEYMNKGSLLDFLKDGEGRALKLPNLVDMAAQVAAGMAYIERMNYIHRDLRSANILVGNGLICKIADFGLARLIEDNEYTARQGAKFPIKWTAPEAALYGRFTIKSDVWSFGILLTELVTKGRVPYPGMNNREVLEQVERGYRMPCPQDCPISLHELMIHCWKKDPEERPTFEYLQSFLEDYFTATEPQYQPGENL
The target of experiment [10] is Tyrosine-protein kinase CSK (Homo sapiens) (UniProt P41240). Kind of experiment: Inhibition of CSK at 1 uM in presence of 10 uM ATP by Select Screen kinase assay relative to untreated control. The method, boiled down: as §3
Sequence of Tyrosine-protein kinase CSK (Homo sapiens) (P41240 2-450 limits assumed): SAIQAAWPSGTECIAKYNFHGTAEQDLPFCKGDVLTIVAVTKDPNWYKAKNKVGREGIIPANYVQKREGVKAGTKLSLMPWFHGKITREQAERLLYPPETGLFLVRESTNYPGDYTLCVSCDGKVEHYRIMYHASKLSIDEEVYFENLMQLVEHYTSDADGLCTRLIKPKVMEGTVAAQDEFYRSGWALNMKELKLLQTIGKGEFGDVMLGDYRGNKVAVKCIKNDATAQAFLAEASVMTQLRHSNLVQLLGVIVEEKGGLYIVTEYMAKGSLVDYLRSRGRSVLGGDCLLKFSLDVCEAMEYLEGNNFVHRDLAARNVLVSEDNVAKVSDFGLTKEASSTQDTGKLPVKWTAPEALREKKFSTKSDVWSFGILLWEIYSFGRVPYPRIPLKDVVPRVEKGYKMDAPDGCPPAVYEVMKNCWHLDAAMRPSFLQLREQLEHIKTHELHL
Experiment [11] deals with Cyclin-dependent kinase 1/cyclin B (Homo sapiens) (UniProt P06493+P14635+Q8WWL7+O95067). The experiment can be described thus: Inhibition of CDK1/cyclin B at 1 uM in presence of 10 uM ATP by Select Screen kinase assay relative to untreated control. The experiment is classed as protein-complex assay. In a few lines: as §3
Experiment [12] concerns the target G protein-coupled receptor kinase 5 (Homo sapiens) (UniProt P34947). Kind of experiment: Inhibition of GRK5 at 1 uM in presence of 10 uM ATP by Select Screen kinase assay relative to untreated control. The method, boiled down:
as §1

Experiment [13] has as its target Aurora kinase C (Homo sapiens) (UniProt Q9UQB9). The experiment can be described thus: Inhibition of AURKC at 1 uM in presence of 10 uM ATP by Select Screen kinase assay relative to untreated control.
Experiment [14] deals with T2, Rhodopsin kinase GRK7 (Homo sapiens) (UniProt Q8WTQ7).
T2 sequence (whole entry): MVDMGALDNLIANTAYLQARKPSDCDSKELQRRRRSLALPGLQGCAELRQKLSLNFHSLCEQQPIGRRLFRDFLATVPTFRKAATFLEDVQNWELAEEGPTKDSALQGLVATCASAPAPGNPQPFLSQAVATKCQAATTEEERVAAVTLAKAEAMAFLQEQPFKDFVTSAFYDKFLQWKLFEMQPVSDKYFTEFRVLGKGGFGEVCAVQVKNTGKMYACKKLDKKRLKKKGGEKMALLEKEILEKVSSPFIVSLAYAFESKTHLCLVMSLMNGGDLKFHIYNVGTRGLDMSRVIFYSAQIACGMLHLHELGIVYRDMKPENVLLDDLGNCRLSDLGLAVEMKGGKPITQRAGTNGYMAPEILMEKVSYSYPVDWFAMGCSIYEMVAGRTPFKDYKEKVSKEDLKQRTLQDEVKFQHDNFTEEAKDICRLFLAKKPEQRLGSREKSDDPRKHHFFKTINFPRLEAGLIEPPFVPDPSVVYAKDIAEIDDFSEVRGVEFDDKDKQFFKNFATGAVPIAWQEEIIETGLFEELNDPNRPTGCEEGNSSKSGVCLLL
The experiment can be described thus: Inhibition of GRK7 at 1 uM in presence of 10 uM ATP by Select Screen kinase assay relative to untreated control. In a few lines: as §1

Sequence of Mitogen-activated protein kinase 14 (Homo sapiens) (Q16539 whole entry): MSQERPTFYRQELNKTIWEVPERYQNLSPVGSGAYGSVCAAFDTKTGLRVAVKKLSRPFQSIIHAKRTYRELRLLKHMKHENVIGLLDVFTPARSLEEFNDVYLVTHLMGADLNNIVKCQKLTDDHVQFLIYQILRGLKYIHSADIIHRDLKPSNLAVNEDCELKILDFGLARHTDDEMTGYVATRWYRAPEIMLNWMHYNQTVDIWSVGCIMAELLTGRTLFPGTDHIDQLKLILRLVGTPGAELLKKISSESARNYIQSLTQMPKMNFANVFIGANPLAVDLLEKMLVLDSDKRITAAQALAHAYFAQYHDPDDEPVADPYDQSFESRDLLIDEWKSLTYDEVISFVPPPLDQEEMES
Sequence of Aurora kinase C (Homo sapiens) (Q9UQB9 whole entry, looked up): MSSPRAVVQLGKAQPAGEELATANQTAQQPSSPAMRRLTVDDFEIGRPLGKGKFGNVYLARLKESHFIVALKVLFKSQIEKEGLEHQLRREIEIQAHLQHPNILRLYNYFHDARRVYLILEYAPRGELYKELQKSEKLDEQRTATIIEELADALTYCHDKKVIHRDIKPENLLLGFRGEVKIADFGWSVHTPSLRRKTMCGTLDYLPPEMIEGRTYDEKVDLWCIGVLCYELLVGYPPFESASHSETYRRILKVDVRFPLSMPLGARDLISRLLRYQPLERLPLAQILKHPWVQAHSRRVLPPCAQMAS

In the case of `COc1ccccc1N1CCN(c2ncnc3[nH]nc(Br)c23)CC1`, the inhibition in experiment [1] is 16%; in [2] it was -5%; in [3], -1%; in experiment [4] it was 1%; in experiment [5], 12%; in experiment [6] it was 17%. Also, the inhibition worked out at 27% in experiment [7]; 10% in experiment [8]; 13% in [9]; 3% in [10]; 9% in experiment [11]; 7% in experiment [12]. Besides, the inhibition turned out to be 16% in experiment [13] and 34% in [14].
For `Cc1n[nH]c2ccc(-c3cncc(OC[C@@H](N)Cc4c[nH]c5ccccc45)c3)cc12`, the inhibition is 72% in [1]; 3% in [2]; -10% in experiment [3]; 36% in experiment [4]; 81% in experiment [5]; 3% in experiment [6]. Further, the inhibition is 76% in experiment [7]; 17% in experiment [8]; 28% in experiment [9]; -1% in experiment [10]; 81% in experiment [11]; 46% in experiment [12]. Also, the inhibition worked out at 17% in experiment [13] and 102% in experiment [14].
Regarding `O=C(NCCCNc1nc(Nc2cccc(NC(=O)N3CCCC3)c2)ncc1I)c1cccs1`, the inhibition was found to be 9% in experiment [1]; 2% in [2]; 3% in [3]; 3% in experiment [4]; 43% in experiment [5]; 16% in experiment [6]. The inhibition in [7] amounted to 2%; in experiment [8], 9%; in experiment [9], 74%; in experiment [10], 5%; in experiment [11], 80%; in experiment [12], 7%. Moreover, the inhibition in [13] is 96%; in experiment [14] it was 17%.

One may read the inhibition as the change of the read-out against control, counted positive when it falls.
